Reference: ChEMBL document CHEMBL1124579, “7-Heteroaryl-1,2,3,5-tetrahydroimidazo[2,1-b]quinazolin -2(1H)-one derivatives with cardiac stimulant activity” (J Med Chem, 1989)

How the values were obtained:
Canis familiaris [1] = assay: Relative inotropic response (50 umg/kg Intravenously) to that of 4-[4-[2-(1,1-dioxo-2-isothiazolidinyl)ethyl]-1-piperidinyl]-6,7-dimethoxyquinazoline […], in dog; type: functional, Canis lupus familiaris
Summary of the method: (§1)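 Anesthetized dog with a left-ventricular catheter introduced via the carotid artery; dP/dtmax is derived from LV pressure. The standard quinazoline (50 μg/kg iv) is given first, then the test compound iv in saline 0.5 h later, in the same dog. Relative potency = (% increase in dP/dtmax to drug ÷ % increase to standard) × (dose standard ÷ dose drug).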

Canis familiaris [2] = assay: Percent increase in dP/dtmax (positive inotropic activity) in anesthetized dog after administration of 50 ug/kg Intravenously; type: functional, Canis lupus familiaris
Summary of the method: (§2)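 Anesthetized dog with a catheter-tip transducer passed into the left ventricle via the carotid artery. LV pressure is differentiated to give dP/dtmax, the contractility index. There is 0.75 h equilibration after surgery. The compound is given iv in 0.9% saline (4 mL), 0.5 h after the standard agent (50 μg/kg). The cycle is repeated once control levels return, at least 0.5 h apart. The result is the % increase in dP/dtmax.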

Canis familiaris [3] = assay: Percent increase in dP/dtmax (positive inotropic activity) in anesthetized dog after administration of 250 ug/kg Intravenously; type: functional, Canis lupus familiaris; summary of the method: as §2
Canis familiaris [4] = assay: Relative inotropic response (10 ug/kg Intravenously) to that of 4-[4-[2-(1,1-dioxo-2-isothiazolidinyl)ethyl]-1-piperidinyl]-6,7-dimethoxyquinazoline (5- ug/kg), in dog; type: functional, Canis lupus familiaris; summary of the method: as §1
Canis familiaris [5] = assay: Cardiac contractility (decrease in the QA interval) in conscious dog, 3 hours after oral administration (dose 1 mg/kg); type: functional, Canis lupus familiaris
Summary of the method: (§3)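 Conscious dogs; the test substance is given by gavage as a solution. The QA interval is the time from the ECG R wave to the upstroke of the arterial pressure pulse, measured by computer. It is recorded every 0.16 h from 0.5 h before dosing to 4 h after. Each point is the mean of six consecutive sets, each averaged over 8 s. The result is the change from the mean predose value.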

Canis familiaris [6] = assay: Percent increase in dP/dtmax (positive inotropic activity) in anesthetized dog after administration of 10 micro mg/kg Intravenously; type: functional, Canis lupus familiaris; summary of the method: as §2
Canis familiaris [7] = assay: Cardiac contractility (decrease in the QA interval) in conscious dog 1 hour after oral administration (dose 1 mg/kg); type: functional, Canis lupus familiaris; summary of the method: as §3
Canis familiaris [8] = assay: Relative inotropic response (50 micro mg/kg Intravenously) to that of 4-[4-[2-(1,1-dioxo-2-isothiazolidinyl)ethyl]-1-piperidinyl]-6,7-dimethoxyquinazoline (5- ug/kg), in dog; type: functional, Canis lupus familiaris; summary of the method: as §1
Canis familiaris [9] = assay: Relative inotropic response (20 micro mg/kg Intravenously) to that of 4-[4-[2-(1,1-dioxo-2-isothiazolidinyl)ethyl]-1-piperidinyl]-6,7-dimethoxyquinazoline (5- ug/kg), in dog; type: functional, Canis lupus familiaris; summary of the method: as §1
Canis familiaris [10] = assay: Percent increase in dP/dtmax (positive inotropic activity) in anesthetized dog after administration of 20 ug/kg Intravenously; type: functional, Canis lupus familiaris; summary of the method: as §2
Canis familiaris [11] = assay: Cardiac contractility (decrease in the QA interval) in conscious dog, 3 hours after oral administration (dose 0.125 mg/kg); type: functional, Canis lupus familiaris; summary of the method: as §3
Canis familiaris [12] = assay: Cardiac contractility (decrease in the QA interval) in conscious dog 1 hour after oral administration (dose 0.125 mg/kg); type: functional, Canis lupus familiaris; summary of the method: as §3
Canis familiaris [13] = assay: Relative inotropic response (50 ug/kg Intravenously) to that of 4-[4-[2-(1,1-dioxo-2-isothiazolidinyl)ethyl]-1-piperidinyl]-6,7-dimethoxyquinazoline […], in dog; type: functional, Canis lupus familiaris; summary of the method: as §1
Canis familiaris [14] = assay: Relative inotropic response (2 ug/kg Intravenously) to that of 4-[4-[2-(1,1-dioxo-2-isothiazolidinyl)ethyl]-1-piperidinyl]-6,7-dimethoxyquinazoline (5- ug/kg), in dog; type: functional, Canis lupus familiaris; summary of the method: as §1
Canis familiaris [15] = assay: Cardiac contractility (decrease in the QA interval) in conscious dog, 3 hours after oral administration (dose 0.1 mg/kg); type: functional, Canis lupus familiaris; summary of the method: as §3
Canis familiaris [16] = assay: Cardiac contractility (decrease in the QA interval) in conscious dog 1 hour after oral administration (dose 0.1 mg/kg); type: functional, Canis lupus familiaris; summary of the method: as §3
Canis familiaris [17] = assay: Percent increase in dP/dtmax (positive inotropic activity) in anesthetized dog after administration of 2 micro mg/kg Intravenously; type: functional, Canis lupus familiaris; summary of the method: as §2
Canis familiaris [18] = assay: Percent increase in dP/dtmax of positive inotropic activity in conscious dog after administration of 25 ug/kg orally
Canis familiaris [19] = assay: Percent increase in dP/dtmax of positive inotropic activity in conscious dog after administration of 100 ug/kg orally
[20] = Dissociation constant was determined; type: physicochemical
Canis familiaris [21] = assay: Relative inotropic response (250 ug/kg Intravenously) to that of 4-[4-[2-(1,1-dioxo-2-isothiazolidinyl)ethyl]-1-piperidinyl]-6,7-dimethoxyquinazoline (5- ug/kg), in dog; type: functional, Canis lupus familiaris; summary of the method: as §1
Canis familiaris [22] = assay: Relative inotropic response (25 ug/kg Intravenously) to that of 4-[4-[2-(1,1-dioxo-2-isothiazolidinyl)ethyl]-1-piperidinyl]-6,7-dimethoxyquinazoline ([…]), in dog; type: functional, Canis lupus familiaris; summary of the method: as §1
Canis familiaris [23] = assay: Cardiac contractility (decrease in the QA interval) in conscious dog, 3 hours after oral administration (dose 0.25 mg/kg); type: functional, Canis lupus familiaris; summary of the method: as §3
Canis familiaris [24] = assay: Percent increase in dP/dtmax (positive inotropic activity) in anesthetized dog after administration of 25 ug/kg Intravenously; type: functional, Canis lupus familiaris; summary of the method: as §2
Canis familiaris [25] = assay: Cardiac contractility (decrease in the QA interval) in conscious dog 1 hour after oral administration (dose 0.25 mg/kg); type: functional, Canis lupus familiaris; summary of the method: as §3

CC1CC(O)=NN=C1c1ccc(-n2ccnc2)cc1.Cl (configuration not stated)
Relative potency (Canis familiaris [1]): 1.6 | Increase in dP/dtmax (Canis familiaris [2]): 100%

Cc1cn(-c2cc(C)c3c(c2)CN2C(=N3)NC(=O)C2(C)C)c(C)n1
Increase in dP/dtmax (Canis familiaris [3]): 20%

Cc1cn(-c2cc(C)c3c(c2)CN2C(=N3)NC(=O)C2C)c(C)n1 (configuration not stated)
Relative inotropic potency (Canis familiaris [4]): 0.9 | Decrease in the QA interval (Canis familiaris [5]): 15 ms | Increase in dP/dtmax (Canis familiaris [6]): 12% | Decrease in the QA interval (Canis familiaris [7]): 9 ms

O=C1CN2Cc3cc(-n4cncn4)ccc3N=C2N1
Relative inotropic potency (Canis familiaris [8]): 1.7 | Increase in dP/dtmax (Canis familiaris [2]): 63%

Cc1cn(-c2ccc3c(c2)CN2CC(=O)NC2=N3)c(C)n1
Relative inotropic potency (Canis familiaris [9]): 1.9 | Decrease in the QA interval (Canis familiaris [5]): 10 ms | Increase in dP/dtmax (Canis familiaris [10]): 30% | Decrease in the QA interval (Canis familiaris [7]): 6 ms

Cc1cc(-n2cncn2)cc2c1NC1=NC(=O)CN1C2
Relative inotropic potency (Canis familiaris [8]): 3.2 | Decrease in the QA interval (Canis familiaris [11]): 12 ms | Increase in dP/dtmax (Canis familiaris [2]): 76% | Decrease in the QA interval (Canis familiaris [12]): 8 ms

Cc1ccc(-c2ccc3c(c2)C(C)N2CC(=O)N=C2N3)c(C)n1 (configuration not stated)
Relative inotropic potency (Canis familiaris [8]): 1.6 | Decrease in the QA interval (Canis familiaris [11]): 9 ms | Increase in dP/dtmax (Canis familiaris [2]): 50% | Decrease in the QA interval (Canis familiaris [12]): 13 ms

Cc1ccc(-c2ccc3c(c2)CN2CC(=O)NC2=N3)c(C)n1
Relative potency (Canis familiaris [13]): 1.3 | Decrease in the QA interval (Canis familiaris [5]): 15 ms | Increase in dP/dtmax (Canis familiaris [2]): 29% | Decrease in the QA interval (Canis familiaris [7]): 14 ms

Cc1cc(-n2cnnc2)cc2c1NC1=NC(=O)CN1C2
Relative potency (Canis familiaris [13]): 0.5 | Increase in dP/dtmax (Canis familiaris [2]): 24%

Cc1ccc(-c2cc(C)c3c(c2)CN2CC(=O)NC2=N3)c(C)n1
Relative inotropic potency (Canis familiaris [4]): 2.7 | Decrease in the QA interval (Canis familiaris [11]): 15 ms | Increase in dP/dtmax (Canis familiaris [6]): 30% | Decrease in the QA interval (Canis familiaris [12]): 15 ms

Cc1cn(-c2cc(C)c3c(c2)CN2CC(=O)NC2=N3)c(C)n1
Relative inotropic potency (Canis familiaris [14]): 7.8 | Decrease in the QA interval (Canis familiaris [15]): 15 ms | Decrease in the QA interval (Canis familiaris [16]): 5 ms | Increase in dP/dtmax (Canis familiaris [17]): 23% | Increase in dP/dtmax (Canis familiaris [18]): 20% | Increase in dP/dtmax (Canis familiaris [19]): 50%

O=C1CN2Cc3ccccc3N=C2N1
pKa [20]: 10.9 | Relative inotropic potency (Canis familiaris [21]): 0.1 | Increase in dP/dtmax (Canis familiaris [3]): 24%

Cc1[nH]c(=O)c(C#N)cc1-c1ccncc1 [MILRINONE]
Relative potency (Canis familiaris [22]): 1.6 | Decrease in the QA interval (Canis familiaris [23]): 7 ms | Increase in dP/dtmax (Canis familiaris [24]): 46% | Decrease in the QA interval (Canis familiaris [25]): 13 ms

Cc1cn(-c2cc(C)c3[nH]c(=O)ccc3c2)c(C)n1 [NANTERINONE]
pKa [20]: 11.2

C[C@@H]1C(=O)NC2=Nc3cccc(Cl)c3CN21 [QUAZINONE]
Relative inotropic potency (Canis familiaris [21]): 0.3 | Increase in dP/dtmax (Canis familiaris [3]): 66%
